Data as given in ChEMBL document CHEMBL4017489, “Design, Synthesis, and Evaluation of New Selective NM23-H2 Binders as c-MYC Transcription Inhibitors via Disruption of the NM23-H2/G-Quadruplex Interaction” (J Med Chem, 2017).
Activity calls are given as the source filed them. The rule behind the calls is not given here.

How the values were obtained:
SiHa [1] = test: Cell cycle arrest in human SiHa cells assessed as accumulation at S phase at 2 uM after 24 hrs by propidium iodide staining based flow cytometry (reference value: 13 %); format: functional
In short: (§1)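 SiHa cells (2.0 × 10^5 per well) plated 24 h, then exposed to 2 μM compound or left untreated for 3, 6, 9, 12, 24, 36 or 48 h. Cells washed in PBS, fixed overnight in ice-cold 70% ethanol, treated with 20 μg/mL RNase A for 30 min at 37 °C, stained with PI, and read by flow cytometry at 488 nm. Phase percentages compared with untreated control; at least three experiments.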

[2] = target: Nucleoside diphosphate kinase B (Homo sapiens, UniProt P22392); test: Binding affinity to N-terminal NT-647-NHS labeled NM23-H2 (unknown origin) after 30 mins by MST analysis
Chain of Nucleoside diphosphate kinase B (Homo sapiens, UniProt P22392) (P22392 whole entry): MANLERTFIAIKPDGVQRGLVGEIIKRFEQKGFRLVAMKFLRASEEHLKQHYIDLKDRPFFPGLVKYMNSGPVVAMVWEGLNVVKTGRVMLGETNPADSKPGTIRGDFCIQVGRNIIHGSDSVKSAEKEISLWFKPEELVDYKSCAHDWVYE
In short: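 NM23-H2 N-terminally labeled with RED-NHS dye (20 μM protein, 30 min dark, RT), free dye removed; 200 nM labeled protein with compound from 500 μM, 16 twofold steps, 30 min RT in 50 mM Tris-HCl pH 7.4, 150 mM NaCl, 10 mM MgCl2, 0.05% Tween-20; KD at half-plateau.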

[3] = Cell cycle arrest in mouse primary mesangial cells at 2 uM after 9 to 48 hrs by propidium iodide staining based flow cytometry method
SiHa [4] = test: Cell cycle arrest in human SiHa cells assessed as accumulation at G2/M phase at 2 uM after 3 hrs by propidium iodide staining based flow cytometry (reference value: 39%); format: functional
In short: (§2)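 SiHa cells plated 24 h, treated at 2 μM for 3–48 h; fixed in ice-cold 70% ethanol overnight, RNase A 20 μg/mL 37 °C 30 min, PI-stained, flow cytometry at 488 nm; phase percentages quantified; at least three experiments.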

SiHa [5] = test: Cell cycle arrest in human SiHa cells assessed as accumulation at S phase at 2 uM after 12 hrs by propidium iodide staining based flow cytometry (reference value: 13 %); format: functional; in short: as §1
[6] = Induction of apoptosis in mouse primary mesangial cells at 0.5 to 2 uM after 48 hrs by Annexin V-FITC/propidium iodide based flow cytometric analysis; conditions: primary mesangial cell
In short: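 Primary cultured mouse mesangial cells treated at the same concentrations as SiHa cells. Stained with annexin V-FITC and PI and analysed by flow cytometry.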

SiHa [7] = test: Cell cycle arrest in human SiHa cells assessed as accumulation at sub-G1 phase at 2 uM after 12 hrs by propidium iodide staining based flow cytometry relative to control; format: functional; in short: as §1
SiHa [8] = test: Induction of apoptosis in human SiHa cells assessed as late apoptotic cells at 0.5 uM after 48 hrs by Annexin V-FITC/propidium iodide based flow cytometric analysis (reference value: 0.7 %); format: functional
SiHa [9] = test: Effect on NM23-H2 mRNA level in human SiHa cells up to 2 uM after 9 hrs by RT-PCR analysis; format: functional, cell-based
In short: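 SiHa cells treated with 0, 0.5, 1.0 or 2.0 μM for 9 h. TRIzol RNA (1.5 μg) reverse-transcribed with M-MLV and oligo(dT) for 1 h at 42 °C. Semiquantitative PCR run for 30 cycles (58 °C annealing) and products resolved on 1.5% agarose. Band intensity normalized to β-actin, with untreated sample set at 100%; three repeats.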

SiHa [10] = test: Cell cycle arrest in human SiHa cells assessed as accumulation at G2/M phase at 2 uM after 12 hrs by propidium iodide staining based flow cytometry (reference value: 39 %); format: functional; in short: as §2
SiHa [11] = test: Down regulation of CDK6 expression in human SiHa cells at 0.5 to 2 uM after 24 to 48 hrs by Western blot analysis; format: functional, cell-based
In short: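 SiHa cells (2.0 × 10^5) treated with compound at various concentrations for 24 or 48 h, then lysed at 4 °C. Protein measured by BCA; 30 μg run on 10% SDS-PAGE and transferred to nitrocellulose. Membranes blocked in 5% milk, probed with primary antibodies overnight at 4 °C, then HRP secondary for 2 h, and detected by chemiluminescence. Bands quantified by densitometry; at least three experiments.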

[12] = target: Nucleoside diphosphate kinase B (Homo sapiens, UniProt P22392, H118F); test: Binding affinity to N-terminal NT-647-NHS labeled NM23-H2 H118F mutant (unknown origin) after 30 mins by MST analysis
Chain of Nucleoside diphosphate kinase B (Homo sapiens, UniProt P22392, H118F) (P22392 whole entry H118F): as the sequence (P22392 whole entry) above, with H118F counted along it

[13] = Antiproliferative activity against mouse primary mesangial cells at 4 uM up to 100 hrs by real-time cellular activity assay; format: cell-based; conditions: primary mesangial cell
In short: (§3)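 Impedance-based real-time cell analysis at 37 °C, 5% CO2: 100 μL of 20 000 cells/mL added over medium background, settled 20 min, dosed after 24 h; read every 2 min for 2 h, then every 15 min to end; three repeats.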

SiHa [14] = test: Cell cycle arrest in human SiHa cells assessed as accumulation at G2/M phase at 2 uM after 24 hrs by propidium iodide staining based flow cytometry (reference value: 39 %); format: functional; in short: as §2
SiHa [15] = test: Antiproliferative activity against human SiHa cells harboring NM23-H2 siRNA up to 2 uM after 24 hrs by real-time cellular activity assay; format: functional, cell-based
In short: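 SiHa cells precultured 24 h, transfected with 30 nM NM23-H2 siRNA for 6 h, dosed up to 2 μM 24 h after siRNA; growth followed by impedance-based real-time cell analysis.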

[16] = Antiproliferative activity against mouse primary mesangial cells at 0.5 to 2 uM up to 100 hrs by real-time cellular activity assay; format: cell-based; conditions: primary mesangial cell; in short: as §3
SiHa [17] = test: Antiproliferative activity against human SiHa cells after 48 hrs by MTT assay; format: functional, cell-based
SiHa [18] = test: Induction of apoptosis in human SiHa cells assessed as increase in cleaved caspase-3 level after 48 hrs by Western blot analysis; format: functional, cell-based
In short: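 SiHa cells treated with 0, 0.5, 1.0 or 2.0 μM for 48 h and lysed for total protein. Caspase-3, cleaved caspase-3, PARP and cleaved PARP detected by Western blot (30 μg protein, 10% SDS-PAGE, HRP chemiluminescence). Bands quantified by densitometry; at least three experiments.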

[19] = Binding affinity to biotin-labeled Pu22 c-myc G-quadruplex DNA (unknown origin) at 40 uM after 30 mins by SPR analysis
SiHa [20] = test: Induction of apoptosis in human SiHa cells assessed as early apoptotic cells at 0.5 uM after 48 hrs by Annexin V-FITC/propidium iodide based flow cytometric analysis (reference value: 1.4 %); format: functional
Mus musculus = test: Toxicity in BALB/C nude mouse xenografted with human SiHa cells assessed as discomfort at 2.5 to 5 mg/kg, ip administered daily after 3 weeks; format: organism-based; conditions: in vivo, 504 h
In short: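 SiHa cells implanted in the right armpit of BALB/c nu/nu mice. At approximately 50 mm3, mice randomized (n = 8/group) to vehicle, compound 2.5 or 5.0 mg/kg, or doxorubicin 1.0 mg/kg, given ip daily for 3 weeks. Body weight and signs of pain, distress or discomfort monitored; tumors excised and weighed. Data given as mean ± SEM, t test against vehicle.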

SiHa [21] = test: Cell cycle arrest in human SiHa cells assessed as accumulation at S phase at 2 uM after 48 hrs by propidium iodide staining based flow cytometry (reference value: 13 %); format: functional; in short: as §1
SiHa [22] = test: Induction of apoptosis in human SiHa cells assessed as late apoptotic cells at 1 uM after 48 hrs by Annexin V-FITC/propidium iodide based flow cytometric analysis (reference value: 0.7 %); format: functional

CN(C)CCCNc1cc2nc3n(c(=O)c2cc1F)CC/C3=C\c1ccc(OCc2ccccc2)cc1O
Activity (SiHa [1]): 6% | Kd [2]: 2000 nM | Activity [3]: Non-Toxic | Activity (SiHa [4]): 38% | Activity (SiHa [5]): 11% | Activity [6]: Non-Toxic | Activity (SiHa [7]): 8% | Activity (SiHa [8]): 5.1% | Activity (SiHa [9]): inactive | Activity (SiHa [10]): 27% | Activity (SiHa [11]): Active | Kd [12]: 7700 nM | Activity [13]: Toxic | Activity (SiHa [14]): 8% | Activity (SiHa [15]): inactive | Activity [16]: Non-Toxic | IC50 (SiHa [17]): 1780 nM | Activity (SiHa [18]): Dose-dependent effect | Activity [19]: inactive | Activity (SiHa [20]): 11.8% | Activity (Mus musculus): Non-Toxic | Activity (SiHa [21]): 0% | Activity (SiHa [22]): 10.6%
